Publication PMC6290999 (Journal of controlled release : official journal of the …, 2017)

Experiments:
Pin1 [1] = molecular target: T1, Pin1 (Homo sapiens, UniProt Q13526); assay: Western blotting of Pin1 and its substrates in HCC cells; assay type: cell-based; conditions: 72 h; for Pin1 expression: 20 μM ATRA
How it was run: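 PIN1-shRNA or scrambled-shRNA HuH7 and PLC lines were made by lentiviral transduction with 1 μg/mL puromycin selection. Lysates prepared in RIPA and quantified by BCA, run on SDS-PAGE and transferred to PVDF. Blocked in 5% milk, probed with anti-Pin1 (1:3000) then HRP secondary, detected by chemiluminescence; β-actin as loading control.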

HuH7 cells [2] = assay: Cell viability assay; assay type: cell-based, human; conditions: 0 to 40 μM ATRA; 24 h, 48 h, 72 h
How it was run: (§1)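 Seeded in 96-well plates at 3000 (HuH7) or 6000 (PLC) cells/well in DMEM or MEM with 10% FBS and cultured overnight. Treated with blank PLLA particles, free drug or drug-loaded PLLA particles; untreated control. MTT (5 mg/mL stock) added for 3 h, formazan dissolved in DMSO, absorbance read at 490 nm. Viability = OD sample/OD control × 100; IC50 calculated from inhibition rates.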

PLC cells = assay: Cell viability assay; assay type: cell-based, human; conditions: 0 to 40 μM ATRA; 24 h, 48 h, 72 h
How it was run: as §1

[3] = system: normal human liver L-02 cells; assay: Cell viability assay; assay type: cell-based; conditions: even at 20 μM
shV–HuH7 cells = assay: Cell viability assay; assay type: cell-based, human; conditions: 20 μM, 72 h
shPin1–HuH7 cells = assay: Cell viability assay; assay type: cell-based, human; conditions: 20 μM
shV–PLC cells = assay: Cell viability assay; assay type: cell-based, human; conditions: 20 μM; 24 h, 48 h, 72 h
How it was run: (§2)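 Stable lines made by lentiviral pLKO.1 shRNA (PIN1 or scrambled) produced in 293T with pVSVG, pREV and pMDL helpers. PLC cells were infected, selected with 1 μg/mL puromycin and checked by Western blot. Viability read by MTT: 3 h incubation, DMSO solubilisation, 490 nm, expressed as OD sample/OD control × 100.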

shPin1–PLC cells = assay: Cell viability assay; assay type: cell-based, human; conditions: 20 μM; 24 h, 48 h, 72 h
How it was run: as §2

HuH7 cells [4] = assay: Focus formation assay; assay type: cell-based, human; conditions: 72 h treatment, then 10~14 days; vs control cells
How it was run: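 HuH7 seeded at 500 or 2000 cells/well in 12- or 6-well plates, cultured overnight, then treated 72 h with blank PLLA particles, free drug or drug-loaded PLLA particles. Medium then replaced and cells grown 10~14 days. Fixed and stained with 0.5% methylene blue in methanol; colonies above 50 cells counted. Focus area given as % of untreated control; triplicates.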

HuH7 cells [5] = assay: Cell cycle and apoptosis analysis; assay type: cell-based, human; conditions: 10 μM and 20 μM ATRA, 72 h
How it was run: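 HuH7 seeded at 0.9 × 10⁴ cells/cm², cultured overnight, then given blank PLLA particles (0.25 mg/mL), free drug (10 and 20 μM) or drug-loaded PLLA particles (10 and 20 μM drug) for 72 h; untreated cells as control. Trypsinised cells fixed in 70% ethanol (4°C, 2 h), stained with propidium iodide (30 min, 37°C, dark) using a kit, then analysed by flow cytometry.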

Pin1 [6] = molecular target: T1, Pin1; assay: Pin1 and substrate expression in xenograft tumors; assay type: in vivo, BALB/c nu/nu mice; conditions: immunofluorescence staining, 3 weeks treatment
How it was run: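 Male nude mice carried subcutaneous hind-limb HuH7 xenografts (4 × 10⁶ cells) and were treated for three weeks. Frozen tumour sections (10 μm) fixed in acetone 10 min, permeabilised and blocked with 1% Triton X-100 plus 10% donkey serum for 40 min. Primary antibodies (PIN1, Ki67) applied 24 h at 4°C, secondary 1 h at room temperature, DAPI nuclear stain.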

[7] = Weight of mice in xenograft experiment; assay type: in vivo, BALB/c nu/nu mice; conditions: 3 weeks treatment
How it was run: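 Male BALB/c nu/nu mice bore subcutaneous hind-limb HuH7 xenografts (4 × 10⁶ cells) and were randomised at about 50 mm³. Groups received saline, free drug (ethanol diluted in corn oil), blank PLLA particles, slow-release pellet, or drug-loaded particles in saline. Dosing was i.p. at 15 mg/kg drug, twice weekly for three weeks. Body weight recorded weekly.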

[8] = under physiological conditions ref 41; cited from earlier work

T1 sequence (Q13526 whole entry): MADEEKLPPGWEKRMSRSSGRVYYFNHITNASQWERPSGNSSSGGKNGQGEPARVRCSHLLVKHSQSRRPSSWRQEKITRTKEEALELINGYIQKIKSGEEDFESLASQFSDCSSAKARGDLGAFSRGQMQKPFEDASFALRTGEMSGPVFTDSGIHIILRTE

Expression of Pin1 and its substrates (β-catenin, c-JUN, NF-κB, Cyclin D1, CDK2, CDK6) (Pin1 [1]; HuH7 and PLC cells, 5-20 μM ATRA): obvious dose-dependent down-regulations
Pin1 expression (Pin1 [1]; shPin1–HuH7 and shPin1–PLC cells): did not affect
Pin1 expression (Pin1 [1]; shV–HuH7 and shV–PLC cells): significantly down-regulated
Expression of Pin1 and Ki67 in tumors vs saline group (Pin1 [6]): did not induce obvious changes
Weights of mice vs saline group [7]: did not induce significant changes
SMILES: CC1=C(/C=C/C(C)=C/C=C/C(C)=C/C(=O)O)C(C)(C)CCC1 [ATRA, all-trans retinoic acid]
Inhibition on HuH7 cell viability (HuH7 cells [2]): Dose-dependent inhibition
Inhibition on PLC cell viability (PLC cells): dose-dependent inhibition
Inhibition on viability of L-02 cells [3]: no significant inhibition
Decrease of cell viability (shV–HuH7 cells): approximately 36%
Inhibition on cell viability (shV–HuH7 cells; 24 h, 48 h): very significant (p < 0.001) time-dependent inhibition
Decrease of cell viability (shPin1–HuH7 cells; 24 h and 48 h): did not decrease cell viability
Reduction of cell viability (shPin1–HuH7 cells; 72 h): about 15%
Inhibition on cell viability (shV–PLC cells): significant time-dependent inhibition
Decrease of cell viability (shPin1–PLC cells): did not decrease cell viability
Number and area of foci (HuH7 cells [4]): significant dose-dependent reductions
Apoptosis (HuH7 cells [5]): did not induce significant apoptosis
Proportion of cells in G0/G1 phase (HuH7 cells [5]): significantly increased
Proportion of cells in G2/M phase (HuH7 cells [5]): decreased
Aqueous solubility [8]: 0.21 µM
